ChEMBL document CHEMBL4765448, “Multiple biological active 4-aminopyrazoles containing trifluoromethyl and their 4-nitroso-precursors: Synthesis and evaluation” (Eur J Med Chem, 2020)
Values after ≈ are worked out from the molar mass of the structure shown. Values joined by “and” are separate entries in the source; they are usually repeats but may differ in a detail not shown here. Identical values can stand only once. Active and inactive are the calls of the source. The rule behind the calls is not given here.

What was measured:
[1] = Antioxidant activity assessed as AAPH scavenging activity by measuring residual fluorescence at 50 uM measured at 1 min interval for 30 mins by ORAC fluorescein assay relative to control; type: functional
Outline: (§1)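 ORAC-FL assay with fluorescein as the probe and AAPH as the peroxyl radical generator. The loss of fluorescence over time was followed, and the result is given as % fluorescence restored at 10 and 50 µM. Each value is the mean of two independent experiments.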

[2] = system: Rattus norvegicus; test: Antiinflammatory activity in rat model of carrageenan-induced paw edema assessed as inhibition of hind paw swelling at 15 mg/kg, ip measured after 3 hrs relative to control; type: functional
[3] = system: HeLa; test: Cytotoxicity against human HeLa cells; type: functional, cell-based
[4] = Antioxidant activity assessed as trolox equivalent of ABTS radical scavenging activity measured after 1 hr by UV-vis spectrophotometric method; type: functional
Outline: (§2)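 ABTS cation-radical decolorization was read spectrophotometrically as the fall in absorbance after 1 h. Trolox was the reference. TEAC was taken as the ratio of concentration-response slopes, test/Trolox, and IC50 was also derived. Data are mean ± SEM, n = 3.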

[5] = Antioxidant activity assessed as AAPH scavenging activity by measuring residual fluorescence at 10 uM measured at 1 min interval for 30 mins by ORAC fluorescein assay relative to control; type: functional; outline: as §1
[6] = system: Rattus norvegicus; test: Antiinflammatory activity in rat model of carrageenan-induced paw edema assessed as inhibition of hind paw swelling at 15 mg/kg, ip measured after 5 hrs; type: functional, organism-based
[7] = system: Mycobacterium tuberculosis; test: Antitubercular activity against Mycobacterium tuberculosis H37Rv; type: functional
Outline: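 Mycobacterium tuberculosis strain H37Rv; minimum inhibitory concentration (MIC) taken as the lowest level needed to inhibit bacterial growth; isoniazid and pyrazinamide served as reference drugs.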

[8] = system: Staphylococcus aureus; test: Antibacterial activity against Staphylococcus aureus; type: functional
[9] = system: Neisseria gonorrhoeae; test: Antibacterial activity against Neisseria gonorrhoeae; type: functional
[10] = system: Escherichia coli; test: Antibacterial activity against Escherichia coli; type: functional
[11] = system: NHDF; test: Cytotoxicity against HDF cells; type: cell-based, Homo sapiens; conditions: nhdf
[12] = system: Pseudomonas aeruginosa; test: Antibacterial activity against Pseudomonas aeruginosa; type: functional
[13] = system: Klebsiella pneumoniae; test: Antibacterial activity against Klebsiella pneumoniae; type: functional
[14] = system: Serratia marcescens; test: Antibacterial activity against Serratia marcescens; type: functional
[15] = system: Shigella flexneri; test: Antibacterial activity against Shigella flexneri; type: functional
[16] = system: Streptococcus pyogenes; test: Antibacterial activity against Streptococcus pyogenes; type: functional
[17] = system: Citrobacter braakii; test: Antibacterial activity against Citrobacter braakii; type: functional
[18] = system: Proteus vulgaris; test: Antibacterial activity against Proteus vulgaris; type: functional
[19] = system: Trichophyton violaceum; test: Antifungal activity against Trichophyton violaceum; type: functional
[20] = system: Trichophyton rubrum; test: Antifungal activity against Trichophyton rubrum; type: functional
[21] = system: Trichophyton interdigitale; test: Antifungal activity against Trichophyton mentagrophytes var. interdigitale; type: functional
[22] = system: Microsporum canis; test: Antifungal activity against Microsporum canis; type: functional
[23] = system: Trichophyton tonsurans; test: Antifungal activity against Trichophyton tonsurans; type: functional
[24] = system: Nannizzia gypsea; test: Antifungal activity against Trichophyton gypseum; type: functional
[25] = system: Epidermophyton floccosum; test: Antifungal activity against Epidermophyton floccosum; type: functional
[26] = system: Staphylococcus aureus; test: Antibacterial activity against methicillin resistant Staphylococcus aureus; type: functional
[27] = system: Candida albicans; test: Antifungal activity against Candida albicans; type: functional
[28] = Antioxidant activity assessed as ABTS radical scavenging activity measured after 1 hr by UV-vis spectrophotometric method; type: functional; outline: as §2
[29] = system: Rattus norvegicus; test: Analgesic activity in rat assessed as prolongation of latency period at 15 mg/kg, ip measured after 1 hr by hot-plate test relative to control; type: functional
Outline: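 Hot-plate test in rats. Compounds were given by intraperitoneal injection. Latency was read at 1 h and, for some compounds, also at 2 h after dosing. Results are expressed as % prolongation of the latent period versus vehicle-treated control. Significance was given as p-values.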

[30] = system: Rattus norvegicus; test: Antiinflammatory activity in rat model of carrageenan-induced paw edema assessed as inhibition of hind paw swelling at 15 mg/kg, ip measured after 1 hr relative to control; type: functional
[31] = system: Erythrocyte; test: Antioxidant activity in human erythrocytes assessed as protection against AAPH-induced hemolysis at 50 uM preincubated for 20 mins followed by AAPH addition and measured after 2 hrs by spectrophotometric method relative to control; type: functional; conditions: time 140 min, 2.333 h
Outline: (§3)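 Erythrocyte hemolysis assay with AAPH as the free-radical initiator, testing 50 and 400 µM. Results are expressed as relative protection of membranes against oxidative damage, each the mean of two independent experiments.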

[32] = system: Erythrocyte; test: Antioxidant activity in human erythrocytes assessed as protection against AAPH-induced hemolysis at 400 uM preincubated for 20 mins followed by AAPH addition and measured after 2 hrs by spectrophotometric method relative to control; type: functional; conditions: time 140 min, 2.333 h; outline: as §3
[33] = Selectivity index, ratio of IC50 for HDF cells to IC50 for human HeLa cells; type: toxicity; conditions: HDF cells versus HeLa cells, read-out: Ratio IC50
[34] = Homo sapiens, HeLa, read-out: IC50

SMILES	Activity [4]	Activity [6]	MIC [8]	MIC [9]	MIC [10]	MIC [12]	MIC [13]	MIC [14]	MIC [15]	MIC [16]	MIC [17]	MIC [18]	MIC [19]	MIC [20]	MIC [21]	MIC [22]	MIC [23]	MIC [24]	MIC [27]	also measured
Nc1c(C(F)(F)F)n[nH]c1-c1ccccc1	0.58 equiv and 1.35 equiv	Active	–	–	–	–	–	–	–	–	–	–	–	–	–	–	–	–	–	Activity [1]: 60.2% and 62.8%; inhibition [2]: inactive; Activity [3]: Dose-dependent effect; Activity [5]: 63.1% and 59.7%
Nc1c(C(F)(F)F)n[nH]c1-c1cccs1	1.22 equiv and 1.1 equiv	Active	–	–	–	–	–	–	–	–	–	–	–	–	–	–	–	–	–	Activity [1]: 14% and 21.8%; Activity [5]: 52.5% and 52.6%
NNC(=O)c1ccncc1 [ISONIAZID]	–	–	–	–	–	–	–	–	–	–	–	–	–	–	–	–	–	–	–	MIC [7]: 0.15 µg/mL (≈ 1.09 µM)
CS(=O)(=O)c1ccc(-n2nc(C(F)(F)F)c(N)c2-c2ccccc2)cc1.Cl	inactive	Active	> 250 µg/mL	250 µg/mL	> 250 µg/mL	> 250 µg/mL	> 250 µg/mL	> 250 µg/mL	> 250 µg/mL	> 250 µg/mL	> 250 µg/mL	> 250 µg/mL	–	–	–	–	–	–	–	IC50 [11]: Not Active; IC50 ([3]; hela): Not Active
CS(=O)(=O)c1ccc(-n2nc(C(F)(F)F)c(N=O)c2-c2ccccc2)cc1	–	Active	> 250 µg/mL	62.5 µg/mL (≈ 158 µM)	> 250 µg/mL	> 250 µg/mL	> 250 µg/mL	> 250 µg/mL	> 250 µg/mL	> 250 µg/mL	> 250 µg/mL	> 250 µg/mL	> 200 µg/mL	200 µg/mL (≈ 506 µM)	200 µg/mL (≈ 506 µM)	200 µg/mL (≈ 506 µM)	> 200 µg/mL	200 µg/mL (≈ 506 µM)	> 200 µg/mL	MIC [25]: 200 µg/mL (≈ 506 µM); MIC [26]: 31.2 µg/mL (≈ 78.9 µM)
O=C1O[C@H]([C@@H](O)CO)C(O)=C1O [ASCORBIC ACID]	–	–	–	–	–	–	–	–	–	–	–	–	–	–	–	–	–	–	–	IC50 [28]: 21.6 µM
Cc1c(N(C)CS(=O)(=O)O)c(=O)n(-c2ccccc2)n1C [METAMIZOLE]	–	–	–	–	–	–	–	–	–	–	–	–	–	–	–	–	–	–	–	Activity [29]: 59.8%; inhibition [30]: inactive; inhibition [2]: inactive
Cl.Nc1c(C(F)(F)F)n[nH]c1-c1ccccc1	–	–	> 250 µg/mL	62.5 µg/mL	> 250 µg/mL	> 250 µg/mL	> 250 µg/mL	> 250 µg/mL	> 250 µg/mL	> 250 µg/mL	> 250 µg/mL	> 250 µg/mL	> 200 µg/mL	> 200 µg/mL	> 200 µg/mL	> 200 µg/mL	> 200 µg/mL	> 200 µg/mL	> 200 µg/mL	IC50 [11]: Not Active; MIC [7]: 6.2 µg/mL; Activity [29]: 91.8%; IC50 [28]: 41.8 µM; inhibition in vivo at 15 mg/kg [30]: 44.8%; IC50 [3, 34]: 1.86 µM; MIC [25]: > 200 µg/mL; fold change (FC) [31]: 1.03; fold change (FC) [32]: 0.01; selectivity ratio [33]: > 53.8
Cl.Cn1nc(C(F)(F)F)c(N)c1-c1cccs1	0.1 equiv	Active	> 250 µg/mL	> 250 µg/mL	> 250 µg/mL	> 250 µg/mL	> 250 µg/mL	> 250 µg/mL	> 250 µg/mL	> 250 µg/mL	> 250 µg/mL	> 250 µg/mL	> 200 µg/mL	> 200 µg/mL	200 µg/mL	> 200 µg/mL	> 200 µg/mL	> 200 µg/mL	> 200 µg/mL	IC50 [11]: Not Active; MIC [7]: 12.5 µg/mL; Activity [3]: Dose-dependent effect; IC50 [3, 34]: 48.7 µM; MIC [25]: > 200 µg/mL; selectivity ratio [33]: > 2.05
Cc1ccc(-c2[nH]nc(C(F)(F)F)c2N)cc1	1.43 equiv	Active	–	–	–	–	–	–	–	–	–	–	–	–	–	–	–	–	–	IC50 [28]: 13.4 µM
OC(Cn1cncn1)(Cn1cncn1)c1ccc(F)cc1F [FLUCONAZOLE]	–	–	–	–	–	–	–	–	–	–	–	–	100 µg/mL (≈ 327 µM)	6.25 µg/mL (≈ 20.4 µM)	> 100 µg/mL	100 µg/mL (≈ 327 µM)	> 100 µg/mL	12.5 µg/mL (≈ 40.8 µM)	> 100 µg/mL	–
